# Data taken from ChEMBL document CHEMBL3813679, “DARC: Mapping Surface Topography by Ray-Casting for Effective Virtual Screening at Protein Interaction Sites” (J Med Chem, 2016).
# The source made the active and inactive calls. No cut-off for these calls is given here.
# Tests used:
# [1] = molecular target: T1, Induced myeloid leukemia cell differentiation protein Mcl-1 (Homo sapiens, UniProt Q07820); assay: biochemical
# [2] = molecular target: T1, Induced myeloid leukemia cell differentiation protein Mcl-1; assay: Binding affinity to PEST and transmembrane regions lacking N-terminal His6/MBP-tagged human MCl1 (172 to 327 residues) expressed in Escherichia coli Rosetta2(2DE3) pLysS cells assesed as inhibition of protein interaction with carboxyfluorescein-labeled 26-mer Noxa peptide at 15 nM to 250 uM by fluorescence polarization assay in presence of CHAPS
# In short: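 Competition fluorescence polarization assay measuring displacement of a […] cognate (Noxa) peptide from Mcl-1. Polarization was read across a dose series of test compound. Buffer contained 0.1% CHAPS to rule out compound aggregation. Ki values were derived from the competition data.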
# [3] = molecular target: T1, Induced myeloid leukemia cell differentiation protein Mcl-1; assay: Reversible binding affinity to PEST and transmembrane regions lacking N-terminal His6/MBP-tagged human MCl1 (172 to 327 residues) expressed in Escherichia coli Rosetta2(2DE3) pLysS cells at 50 uM measured for 300 secs by bio-layer interferometry
# T1 sequence (Q07820 whole entry, the tested form may be a part): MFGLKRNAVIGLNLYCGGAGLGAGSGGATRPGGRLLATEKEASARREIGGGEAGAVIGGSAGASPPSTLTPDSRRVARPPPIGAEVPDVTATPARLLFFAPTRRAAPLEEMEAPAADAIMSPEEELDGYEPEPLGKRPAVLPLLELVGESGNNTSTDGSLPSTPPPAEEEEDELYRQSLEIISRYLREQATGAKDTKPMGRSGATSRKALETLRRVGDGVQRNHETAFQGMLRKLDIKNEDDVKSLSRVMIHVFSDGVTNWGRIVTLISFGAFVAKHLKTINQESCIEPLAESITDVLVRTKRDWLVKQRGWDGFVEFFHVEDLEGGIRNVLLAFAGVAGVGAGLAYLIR
SMILES,Ki [1] [µM],also measured
COc1ccc(C(=O)/C=C/c2cc(F)c(O)c(Cl)c2)cc1,7,
COc1cc2oc(-c3ccc(N)cc3)cc(=O)c2c(OC)c1OC,> 50,
C[C@@]12CC[C@@H]3[C@H](CCC4=CC(=O)CC[C@H]43)[C@H]1CC[C@H]2OC1(O)C(=O)c2ccccc2C1=O,12,inhibition [2]: Active; Activity [3]: Active
COc1cc(O)c(C(=O)/C=C/c2ccc([N+](=O)[O-])cc2)c(OC)c1OC,> 50,
COc1cc(O)c(C(=O)/C=C/c2ccc(O)c(OC)c2)c(OC)c1,21,inhibition of Noxa peptide binding (active/inactive call) [2]: Active; Activity [3]: Active
COc1cc(C(=O)/C=C/c2ccc(O)cc2)c(O)c(OC)c1OC,40,
COc1cc(/C=C/C(=O)c2ccc(OC)c(OC)c2OC)cc(Cl)c1O,2,
COc1cc(O)c(C(=O)/C=C/c2ccccc2[N+](=O)[O-])c(OC)c1OC,> 50,
COc1cc(C(=O)/C=C/c2ccc3c(c2)OCO3)c(O)c(OC)c1OC,> 50,
COc1cc(O)c(C(=O)/C=C/c2ccc(C(F)(F)F)cc2)c(OC)c1OC,> 50,
COc1ccc(C(=O)/C=C/c2cc(F)c(O)c(Cl)c2)c(OC)c1OC,3,
O=C(/C=C/c1ccc(O)c(F)c1)c1ccc2c(c1)CCO2,> 50,
c1cc2c(cc1[C@H]1OC[C@H]3[C@H]1CO[C@H]3c1ccc3c(c1)OCO3)OCO2,7,inhibition of Noxa peptide binding (active/inactive call) [2]: Active; Activity [3]: Active
COc1cc2oc(-c3ccccc3N)cc(=O)c2c(OC)c1OC,> 50,
COc1ccc(C(=O)/C=C/c2ccc(O)c(F)c2)c(OC)c1OC,28,
O=C(/C=C/c1cc(F)c(O)c(Cl)c1)c1ccncc1,> 50,

SMILES,Ki [1] [µM],also measured
Cc1c(/C=N/N2C=Nc3c([nH]c4ccccc34)C2)c(=O)oc2c3c4c(cc12)CCCN4CCC3,,inhibition of Noxa peptide binding (active/inactive call) [2]: Active; Activity [3]: Active
COc1cc2oc(-c3ccccc3[N+](=O)[O-])cc(=O)c2c(OC)c1OC,> 50,
COc1ccc(/C=C/C(=O)c2ccc(O)cc2)cc1,> 50,
COc1ccc(C(=O)/C=C/c2ccc(O)cc2)cc1,> 50,
COc1ccc(C(=O)/C=C/c2cccc(F)c2O)cc1,20,
COc1ccc(/C=C/C(=O)c2cc(OC)c(OC)c(OC)c2O)cc1,> 50,
COc1ccc(C(=O)/C=C/c2cc(Cl)c(O)c(OC)c2)cc1,10,
COc1ccc(/C=C/C(=O)c2ccc(O)cc2)c(O)c1,> 50,
O=C(/C=C/c1cc(F)c(O)c(F)c1)c1ccc2c(c1)CCO2,> 50,
COc1cc(C(=O)/C=C/c2ccc(C(F)(F)F)cc2)c(O)c(OC)c1OC,> 50,
COc1cc(C(=O)/C=C/c2ccc([N+](=O)[O-])cc2)c(O)c(OC)c1OC,> 50,
O=C(/C=C/c1ccncc1)c1ccc(O)cc1,> 50,
O=C(/C=C/c1ccc(O)cc1)c1ccc2c(c1)CCO2,> 50,
COc1cc2oc(-c3ccc(C(F)(F)F)cc3)cc(=O)c2c(OC)c1OC,> 50,
COc1ccc(C(=O)/C=C/c2ccncc2)c(O)c1,> 50,
